From ChEMBL document CHEMBL4431342, “Coumarin derivatives as potential inhibitors of acetylcholinesterase: Synthesis, molecular docking and biological studies” (Bioorg Med Chem, 2016) come the findings set out here.

Molecules are shown by their SMILES. Calls of active or inactive are those of the source. No cut-off for these calls is given here.

One assay addresses T1, Acetylcholinesterase (Mus musculus, UniProt P21836).
T1 sequence (P21836 whole entry): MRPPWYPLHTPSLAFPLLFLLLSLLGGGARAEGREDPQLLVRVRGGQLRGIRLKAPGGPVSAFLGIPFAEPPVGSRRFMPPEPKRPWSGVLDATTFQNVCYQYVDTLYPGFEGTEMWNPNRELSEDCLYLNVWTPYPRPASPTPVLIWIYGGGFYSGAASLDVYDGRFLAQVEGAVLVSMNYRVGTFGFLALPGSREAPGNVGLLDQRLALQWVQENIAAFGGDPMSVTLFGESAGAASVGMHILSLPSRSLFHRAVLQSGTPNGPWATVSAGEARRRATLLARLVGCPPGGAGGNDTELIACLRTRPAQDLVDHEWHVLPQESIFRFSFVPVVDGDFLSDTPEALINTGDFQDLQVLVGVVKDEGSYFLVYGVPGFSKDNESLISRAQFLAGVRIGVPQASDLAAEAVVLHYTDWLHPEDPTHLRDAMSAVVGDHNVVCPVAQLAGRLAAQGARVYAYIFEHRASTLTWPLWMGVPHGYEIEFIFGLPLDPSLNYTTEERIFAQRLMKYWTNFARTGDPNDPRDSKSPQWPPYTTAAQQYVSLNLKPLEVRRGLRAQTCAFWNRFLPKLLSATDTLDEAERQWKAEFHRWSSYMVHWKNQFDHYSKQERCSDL
Kind of assay: biochemical. Format: tissue-based, LACA, Brain.

Assay [1] relates to Mus musculus. Kind of assay: Antiamnesic activity in Albino LACA mouse assessed as decrease in scopolamine-induced increase in escape latency time administered intraperitoneally 5 mins post scopolamine challenge for 35 mins by Morris water maze test. In kind it is functional, organism-based. Put shortly:
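Mice of either sex, 25-35 g, housed in groups of five. […] Water maze: water 30 cm deep at 28 ± 2 °C, 5 days, 90 s maximum per trial, then a 90 s probe trial. Read-out is escape latency; n = 5, mean ± SEM.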

The test system of assay [2] is Mus musculus. The assay is described as follows: Antiamnesic activity in Albino LACA mouse assessed as scopolamine-induced increase in escape latency time administered intraperitoneally 5 mins post scopolamine challenge for 35 mins by Morris water maze test (reference value: 49.35 +/- 2.21 secs). Format: functional. Put shortly: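 LACA albino mice, 25-35 g, either sex, housed five per group. Scopolamine 0.5 mg/kg i.p. or saline given 35 min before training, then vehicle (0.25% CMC suspension) or compound 1 mg/kg i.p. 5 min later. Water maze at 30 cm depth, 28 ± 2 °C, training over 5 days, 90 s maximum per trial, probe trial 90 s. Escape latency recorded, mean of 5 mice.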

As usually defined, the IC50 is the point on the concentration scale where inhibition reaches its midpoint. A lower IC50 goes with greater potency in that assay. The molecule `COc1ccc(CCNCCCOc2cc(=O)oc3ccccc23)cc1OC` showed an IC50 on Acetylcholinesterase of 47.1 µM. In addition, in the assay on Mus musculus [1], the outcome was Active.
The molecule `O=c1cc(OCCCN2CCN(c3ccc(F)cc3)CC2)c2ccccc2o1` showed an IC50 at Acetylcholinesterase of 9.5 µM. For the same molecule, the result in the assay on Mus musculus [1] was Active.
`O=c1cc(OCCCN2CCN(c3ccccc3)CC2)c2ccccc2o1`: in the assay on Mus musculus [2], the Time is given as 8.05 s. At Acetylcholinesterase, this molecule showed an IC50 of 2.42 µM. In the assay on Mus musculus [1], the result was Active.
At Acetylcholinesterase, `O=c1cc(OCCCCN2CCN(c3ccccn3)CC2)c2ccccc2o1` registered an IC50 of 37.5 µM. Also, the outcome in the assay with Mus musculus [1] was Active.
With `O=c1cc(OCCCN2CCN(c3ncccn3)CC2)c2ccccc2o1`, the Time in the assay with Mus musculus [2] was 13.98 s. For the same molecule, the IC50 against Acetylcholinesterase was 21.6 µM. Moreover, the result with Mus musculus [1] was Active.
`O=c1cc(OCCCCN2CCN(c3ccccc3)CC2)c2ccccc2o1`: the IC50 against Acetylcholinesterase stood at 14.9 µM. Also, the result with Mus musculus [1] was Active.
The like results for `O=c1cc(OCCCCN2CCN(c3ncccn3)CC2)c2ccccc2o1` were, in that order, 34.8 µM and “Active”.
The matching figures for `O=c1cc(OCCCN2CCN(c3ccccn3)CC2)c2ccccc2o1`: 16.1 µM and “Active”.
Regarding `O=C(Oc1cc(=O)oc2ccccc12)N1CCN(c2ccccc2)CC1`, at Acetylcholinesterase, inhibition was half-maximal at 74.8 µM (IC50). Moreover, in the assay with Mus musculus [1], the result was Active.
The matching figures for `O=c1cc(OCCCN2CCC(Cc3ccccc3)CC2)c2ccccc2o1`: 11.4 µM and “Active”.
`O=c1cc(OCCCNCCc2ccccc2)c2ccccc2o1`: at Acetylcholinesterase, the IC50 stood at 66.9 µM. The result with Mus musculus [1] was Active.
Consider `O=c1cc(OCCCCN2CCN(c3ccccc3F)CC2)c2ccccc2o1`, for which, at Acetylcholinesterase, the half-inhibitory concentration (IC50) stood at 29.7 µM. Also, in the assay with Mus musculus [1], the outcome was Active.
Molecule `O=C(NCCc1ccccc1)Oc1cc(=O)oc2ccccc12` had a 50% inhibitory concentration (IC50) against Acetylcholinesterase of 83.4 µM. Besides, the outcome with Mus musculus [1] was Active.
For `O=c1cc(OCCCN2CCN(c3ccccc3F)CC2)c2ccccc2o1`, the Time with Mus musculus [2] was determined as 11.8 s. The molecule also had an IC50 on Acetylcholinesterase of 5.2 µM. Besides, the outcome in the assay on Mus musculus [1] was Active.
